Test results: ChEMBL document CHEMBL1140263, “Structure-based design, synthesis, and study of potent inhibitors of beta-ketoacyl-acyl carrier protein synthase III as potential antimicrobial agents” (J Med Chem, 2005)
Values after ≈ are worked out from the molar mass of the structure shown.

tested on: Streptococcus pneumoniae; assay: Minimum inhibitory concentration against Streptococcus pneumonia ATCC 6301; format: functional

Row | Structure (SMILES) | MIC [µg/mL]
1 | O=C(Nc1cccc(O)c1C(=O)O)c1ccc(Br)c(Oc2ccccc2)c1 | 45 (≈ 105 µM)
2 | CC1CC(C)CN(c2ccc(C(=O)Nc3ccccc3C(=O)O)cc2Oc2ccccc2)C1 (configuration not stated) | 2.8 (≈ 6.3 µM)
3 | O=C(Nc1cccc(O)c1C(=O)O)c1ccc(-c2ccccc2)c(Oc2ccccc2)c1 | 22 (≈ 51.7 µM)

Further lines, results first:

Row | MIC [µg/mL] | Structure (SMILES)
4 | 2.8 (≈ 6.11 µM) | Cc1cc(-c2ccc(C(=O)Nc3ccccc3C(=O)O)cc2Oc2ccccc2)ccc1Cl
5 | 0.7 (≈ 1.59 µM) | Cc1cc(-c2ccc(C(=O)Nc3ccccc3C(=O)O)cc2Oc2ccccc2)ccc1F

tested on: Streptococcus pyogenes; assay: Minimum inhibitory concentration against Streptococcus pyogenes NZ131; format: functional

Row | Structure (SMILES) | MIC [µg/mL]
6 | O=C(Nc1cccc(O)c1C(=O)O)c1ccc(Br)c(Oc2ccccc2)c1 | 11.3 (≈ 26.4 µM)
7 | CC1CC(C)CN(c2ccc(C(=O)Nc3ccccc3C(=O)O)cc2Oc2ccccc2)C1 (configuration not stated) | 2.8 (≈ 6.3 µM)
8 | O=C(Nc1cccc(O)c1C(=O)O)c1ccc(-c2ccccc2)c(Oc2ccccc2)c1 | 5.6 (≈ 13.2 µM)

The next lines start with the values.

Row | MIC [µg/mL] | Structure (SMILES)
9 | 1.4 (≈ 3.06 µM) | Cc1cc(-c2ccc(C(=O)Nc3ccccc3C(=O)O)cc2Oc2ccccc2)ccc1Cl
10 | 2.8 (≈ 6.34 µM) | Cc1cc(-c2ccc(C(=O)Nc3ccccc3C(=O)O)cc2Oc2ccccc2)ccc1F

tested on: Neisseria meningitidis; assay: Minimum inhibitory concentration against Neisseria meningitides MC58 in presence of membrane permeablizing agent polymyxin B; format: functional

Row | Structure (SMILES) | MIC [µg/mL]
11 | O=C(Nc1cccc(O)c1C(=O)O)c1ccc(Br)c(Oc2ccccc2)c1 | 2.8
12 | CC1CC(C)CN(c2ccc(C(=O)Nc3ccccc3C(=O)O)cc2Oc2ccccc2)C1 (configuration not stated) | 2.8
13 | O=C(Nc1cccc(O)c1C(=O)O)c1ccc(-c2ccccc2)c(Oc2ccccc2)c1 | 1.4

The remaining lines, values ahead:

Row | MIC [µg/mL] | Structure (SMILES)
14 | 0.7 | Cc1cc(-c2ccc(C(=O)Nc3ccccc3C(=O)O)cc2Oc2ccccc2)ccc1Cl
15 | 0.7 | Cc1cc(-c2ccc(C(=O)Nc3ccccc3C(=O)O)cc2Oc2ccccc2)ccc1F

target: T1, Beta-ketoacyl-[acyl-carrier-protein] synthase III (Streptococcus pyogenes serotype M3 (strain ATCC BAA-595 / MGAS315), UniProt P0DB00); assay: Inhibitory concentration against Streptococcus pyogenes beta-Ketoacyl-acyl carrier protein synthase III
T1 sequence (P0DB00 whole entry): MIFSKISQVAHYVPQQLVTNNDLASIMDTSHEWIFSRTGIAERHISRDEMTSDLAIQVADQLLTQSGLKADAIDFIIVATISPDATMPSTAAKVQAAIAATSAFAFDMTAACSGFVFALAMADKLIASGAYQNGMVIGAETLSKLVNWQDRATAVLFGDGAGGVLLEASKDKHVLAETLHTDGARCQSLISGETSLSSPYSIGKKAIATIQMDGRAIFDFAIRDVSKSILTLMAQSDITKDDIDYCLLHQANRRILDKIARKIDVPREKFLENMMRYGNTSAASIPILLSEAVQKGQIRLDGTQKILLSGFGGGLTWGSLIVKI
Procedure, shortened: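 S. pyogenes FabH (10 nM, His-tagged or tagless, expressed in E. coli BL21(DE3)) was run in a coupled assay with 10 nM FabD, 12.5 µM holo-ACP, 100 mM sodium phosphate pH 7.0, 2 mM DTT and 1 mM MgCl₂. Malonyl-CoA was added for 1 min, then [³H]acetyl-CoA/acetyl-CoA with NADH and NADPH for 19 min. The reaction was stopped with cold TCA and the pellet read by scintillation. Inhibitor DMSO ≤2%.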

Row | Structure (SMILES) | IC50 [nM]
16 | O=C(Nc1cccc(O)c1C(=O)O)c1ccc(Br)c(Oc2ccccc2)c1 | 34
17 | O=C(Nc1cccc(O)c1C(=O)O)c1ccc(-c2ccccc2)c(Oc2ccccc2)c1 | 4

target: T2, Beta-ketoacyl-[acyl-carrier-protein] synthase III (Staphylococcus aureus subsp. aureus Mu50, UniProt P68795); assay: Inhibitory concentration against Staphylococcus aureus beta-Ketoacyl-acyl carrier protein synthase III
T2 sequence (P68795 whole entry): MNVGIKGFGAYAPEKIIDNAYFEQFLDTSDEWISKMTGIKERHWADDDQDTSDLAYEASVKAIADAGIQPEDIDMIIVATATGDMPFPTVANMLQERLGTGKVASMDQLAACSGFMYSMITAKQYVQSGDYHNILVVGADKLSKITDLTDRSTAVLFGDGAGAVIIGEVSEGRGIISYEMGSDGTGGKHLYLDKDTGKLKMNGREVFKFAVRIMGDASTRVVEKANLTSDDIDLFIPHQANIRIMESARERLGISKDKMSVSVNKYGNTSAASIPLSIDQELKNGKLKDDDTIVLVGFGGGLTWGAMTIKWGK
Procedure, shortened: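 Coupled FabD/FabH radiometric assay, 100 µL final, pH 7.0: 100 mM sodium phosphate, 2 mM DTT, 1 mM MgCl2, 12.5 µM E. coli holo-ACP, 10 nM FabD, 20 nM S. aureus FabH (His-tagged or tagless, expressed in E. coli BL21(DE3)). FabD started with malonyl-CoA for 1 min. Acetyl-CoA plus [3H]acetyl-CoA, NADH and NADPH then added; FabH reaction 19 min. Stopped with TCA; pellet counted by liquid scintillation. DMSO ≤2% final.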

Row | Structure (SMILES) | IC50 [nM]
18 | O=C(Nc1cccc(O)c1C(=O)O)c1ccc(Br)c(Oc2ccccc2)c1 | 12300
19 | O=C(Nc1cccc(O)c1C(=O)O)c1ccc(-c2ccccc2)c(Oc2ccccc2)c1 | 3800

tested on: Escherichia coli; assay: Minimum inhibitory concentration against Escherichia coli TolC- mutant in presence of membrane permeablizing agent polymyxin B; format: functional

Row | Structure (SMILES) | MIC [µg/mL]
20 | O=C(Nc1cccc(O)c1C(=O)O)c1ccc(Br)c(Oc2ccccc2)c1 | 2.8
21 | CC1CC(C)CN(c2ccc(C(=O)Nc3ccccc3C(=O)O)cc2Oc2ccccc2)C1 (configuration not stated) | 5.6
22 | O=C(Nc1cccc(O)c1C(=O)O)c1ccc(-c2ccccc2)c(Oc2ccccc2)c1 | 1.4

Second part, the compound after the results:

Row | MIC [µg/mL] | Structure (SMILES)
23 | 0.7 | Cc1cc(-c2ccc(C(=O)Nc3ccccc3C(=O)O)cc2Oc2ccccc2)ccc1Cl
24 | 0.7 | Cc1cc(-c2ccc(C(=O)Nc3ccccc3C(=O)O)cc2Oc2ccccc2)ccc1F

tested on: Staphylococcus aureus; assay: Minimum inhibitory concentration against Staphylococcus aureus MRSA 703; format: functional

Row | Structure (SMILES) | MIC [µg/mL]
25 | O=C(Nc1cccc(O)c1C(=O)O)c1ccc(Br)c(Oc2ccccc2)c1 | 45 (≈ 105 µM)
26 | CC1CC(C)CN(c2ccc(C(=O)Nc3ccccc3C(=O)O)cc2Oc2ccccc2)C1 (configuration not stated) | 5.6 (≈ 12.6 µM)
27 | O=C(Nc1cccc(O)c1C(=O)O)c1ccc(-c2ccccc2)c(Oc2ccccc2)c1 | 22 (≈ 51.7 µM)

More lines, now with the values ahead:

Row | MIC [µg/mL] | Structure (SMILES)
28 | 5.6 (≈ 12.2 µM) | Cc1cc(-c2ccc(C(=O)Nc3ccccc3C(=O)O)cc2Oc2ccccc2)ccc1Cl
29 | 5.6 (≈ 12.7 µM) | Cc1cc(-c2ccc(C(=O)Nc3ccccc3C(=O)O)cc2Oc2ccccc2)ccc1F

target: T3, Beta-ketoacyl-[acyl-carrier-protein] synthase III (Haemophilus influenzae (strain ATCC 51907 / DSM 11121 / KW20 / Rd), UniProt P43711); assay: Inhibitory concentration against Haemophilus influenzae beta-Ketoacyl-acyl carrier protein synthase III
T3 sequence (P43711 whole entry): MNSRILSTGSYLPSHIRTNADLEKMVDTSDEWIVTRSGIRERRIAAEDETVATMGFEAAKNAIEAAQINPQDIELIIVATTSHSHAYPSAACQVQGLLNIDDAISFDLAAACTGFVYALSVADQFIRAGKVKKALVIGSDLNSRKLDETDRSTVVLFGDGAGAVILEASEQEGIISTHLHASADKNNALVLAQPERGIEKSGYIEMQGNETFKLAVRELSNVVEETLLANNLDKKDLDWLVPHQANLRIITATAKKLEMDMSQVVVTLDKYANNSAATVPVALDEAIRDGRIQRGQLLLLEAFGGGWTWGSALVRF
Procedure, shortened: (§1)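 Coupled FabD/FabH radiometric assay with His-tagged or tagless FabH expressed in E. coli BL21(DE3). The mix held 100 mM sodium phosphate pH 7.0, 2 mM DTT, 1 mM MgCl₂, 12.5 µM E. coli holo-ACP, 10 nM FabD and 3-5 nM FabH. Malonyl-CoA was added for 1 min, then acetyl-CoA plus [³H]acetyl-CoA, NADH and NADPH for 19 min. TCA-precipitated protein was counted by liquid scintillation; DMSO ≤2% final.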

Row | Structure (SMILES) | IC50 [nM]
30 | O=C(Nc1cccc(O)c1C(=O)O)c1ccc(Br)c(Oc2ccccc2)c1 | 20000
31 | O=C(Nc1cccc(O)c1C(=O)O)c1ccc(-c2ccccc2)c(Oc2ccccc2)c1 | 2400

target: T4, Beta-ketoacyl-[acyl-carrier-protein] synthase III (Enterococcus faecalis (strain ATCC 700802 / V583), UniProt Q820T1); assay: Inhibitory concentration against Enterococcus faecalis beta-Ketoacyl-acyl carrier protein synthase III; procedure, shortened: as §1
T4 sequence (Q820T1 whole entry): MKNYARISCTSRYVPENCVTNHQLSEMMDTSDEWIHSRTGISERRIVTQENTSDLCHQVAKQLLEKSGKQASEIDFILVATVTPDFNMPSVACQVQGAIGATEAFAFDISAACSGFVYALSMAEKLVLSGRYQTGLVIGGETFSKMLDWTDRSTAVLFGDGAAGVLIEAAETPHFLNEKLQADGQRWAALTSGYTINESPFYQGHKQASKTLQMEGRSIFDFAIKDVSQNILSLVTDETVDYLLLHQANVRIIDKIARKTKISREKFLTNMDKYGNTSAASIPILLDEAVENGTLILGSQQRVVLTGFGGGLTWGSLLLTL

Row | Structure (SMILES) | IC50 [nM]
32 | CCN(CC)S(=O)(=O)c1cc(C(=O)Nc2ccccc2C(=O)O)ccc1-c1ccccc1 | 1600
33 | O=C(Nc1cccc(O)c1C(=O)O)c1ccc(Br)c(Oc2ccccc2)c1 | 62
34 | CC1CC(C)CN(c2ccc(C(=O)Nc3ccccc3C(=O)O)cc2Oc2ccccc2)C1 (configuration not stated) | 270
35 | O=C(Nc1cccc(O)c1C(=O)O)c1ccc(-c2ccccc2)c(Oc2ccccc2)c1 | 4

The remaining lines, values ahead:

Row | IC50 [nM] | Structure (SMILES)
36 | 250 | Cc1cc(-c2ccc(C(=O)Nc3ccccc3C(=O)O)cc2Oc2ccccc2)ccc1Cl
37 | 240 | Cc1cc(-c2ccc(C(=O)Nc3ccccc3C(=O)O)cc2Oc2ccccc2)ccc1F

tested on: not listed separately; assay: Minimum inhibitory concentration against Enterococcus faecalis VRE 583; format: functional, Enterococcus faecalis V583

Row | Structure (SMILES) | MIC [µg/mL]
38 | O=C(Nc1cccc(O)c1C(=O)O)c1ccc(Br)c(Oc2ccccc2)c1 | > 45
39 | CC1CC(C)CN(c2ccc(C(=O)Nc3ccccc3C(=O)O)cc2Oc2ccccc2)C1 (configuration not stated) | 11.3 (≈ 25.4 µM)
40 | O=C(Nc1cccc(O)c1C(=O)O)c1ccc(-c2ccccc2)c(Oc2ccccc2)c1 | > 45

Results, then the compound that gave them:

Row | MIC [µg/mL] | Structure (SMILES)
41 | 5.6 (≈ 12.2 µM) | Cc1cc(-c2ccc(C(=O)Nc3ccccc3C(=O)O)cc2Oc2ccccc2)ccc1Cl
42 | 2.8 (≈ 6.34 µM) | Cc1cc(-c2ccc(C(=O)Nc3ccccc3C(=O)O)cc2Oc2ccccc2)ccc1F
